Measured values as given in ChEMBL document CHEMBL1124250, “9-Benzyl-6-(dimethylamino)-9H-purines with antirhinovirus activity” (J Med Chem, 1988).

Key:
rhinovirus A1B [1] = test: In vitro activity against Rhinovirus type 1B by plaque inhibition assay.; type: functional, organism-based, Enterovirus; conditions: Rhinovirus A
rhinovirus A1B [2] = test: In vitro activity against rhinovirus type 1B was determined by plaque inhibition assay; Inactive at 50 ug/disk, T=Toxic; type: functional, organism-based, Enterovirus
How it was run: (§1)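 Rhinovirus 1B plaque inhibition run on M-HeLa cell monolayers, with compound applied on disks at 50 µg/disk. Compounds active or slightly active at this level went on to a plaque reduction assay for the 50% inhibitory concentration.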

rhinovirus A1B [3] = test: In vitro activity against rhinovirus type 1B was determined by plaque inhibition assay; - = Inactive at 50 ug/disk; type: functional, organism-based, Enterovirus; how it was run: as §1
Enterovirus [4] = test: Inhibitory concentration measured against Rhinovirus serotype 30; type: functional, organism-based
Enterovirus [5] = test: Inhibitory concentration measured against Rhinovirus serotype 1B; type: functional, organism-based
Enterovirus [6] = test: Inhibitory concentration measured against Rhinovirus serotype 18; type: functional, organism-based
Enterovirus [7] = test: Inhibitory concentration measured against Rhinovirus serotype 13; type: functional, organism-based
Enterovirus [8] = test: Inhibitory concentration measured against Rhinovirus serotype 5; type: functional, organism-based
Enterovirus [9] = test: Inhibitory concentration measured against Rhinovirus serotype 4; type: functional, organism-based
Enterovirus [10] = test: Inhibitory concentration measured against Rhinovirus serotype 15; type: functional, organism-based
Enterovirus [11] = test: Inhibitory concentration measured against Rhinovirus serotype 3; type: functional, organism-based
Enterovirus [12] = test: Inhibitory concentration measured against Rhinovirus serotype 16; type: functional, organism-based
Enterovirus [13] = test: Inhibitory concentration measured against Rhinovirus serotype 31; type: functional, organism-based
Enterovirus [14] = test: Inhibitory concentration measured against Rhinovirus serotype 1A; type: functional, organism-based
Enterovirus [15] = test: Inhibitory concentration measured against Rhinovirus serotype 14; type: functional, organism-based
Enterovirus [16] = test: Inhibitory concentration measured against Rhinovirus serotype 2; type: functional, organism-based
Enterovirus [17] = test: Inhibitory concentration measured against Rhinovirus serotype 8; type: functional, organism-based
Enterovirus [18] = test: Inhibitory concentration measured against Rhinovirus serotype 9; type: functional, organism-based
Enterovirus [19] = test: Inhibitory concentration measured against Rhinovirus serotype 29; type: functional, organism-based
Enterovirus [20] = test: Inhibitory concentration measured against Rhinovirus serotype 12; type: functional, organism-based
Enterovirus [21] = test: Inhibitory concentration measured against Rhinovirus serotype 19; type: functional, organism-based
Enterovirus [22] = test: Inhibitory concentration measured against Rhinovirus serotype 21; type: functional, organism-based
Enterovirus [23] = test: Percent inhibition of plaque formation of Rhinovirus serotype 8 was measured at 4 uM of the compound; type: functional
Enterovirus [24] = test: Percent inhibition of plaque formation of Rhinovirus serotype 18 was measured at 4 uM of the compound; type: functional
Enterovirus [25] = test: Percent inhibition of plaque formation of Rhinovirus serotype 18 was measured at 5 uM of the compound; type: functional
Enterovirus [26] = test: Percent inhibition of plaque formation of Rhinovirus serotype 15 was measured at 2.5 uM of the compound; type: functional
Enterovirus [27] = test: Percent inhibition of plaque formation of Rhinovirus serotype 31 was measured at 2.5 uM of the compound; type: functional
Enterovirus [28] = test: Percent inhibition of plaque formation of Rhinovirus serotype 14 was measured at 2.5 uM of the compound; type: functional
Enterovirus [29] = test: Percent inhibition of plaque formation of Rhinovirus serotype 29 was measured at 2.5 uM of the compound; type: functional
Enterovirus [30] = test: Percent inhibition of plaque formation of Rhinovirus serotype 13 was measured at 5 uM of the compound; type: functional

COc1cccc(Cn2cnc3c(N(C)C)ncnc32)c1
IC50 (rhinovirus A1B [1]): 50 µM

CN(C)c1ncnc2c1ncn2Cc1cccc(N)c1
IC50 (rhinovirus A1B [1]): 50 µM

COc1cccc(Cn2cnc3c(N(C)C)nc(Cl)nc32)c1
IC50 (rhinovirus A1B [1]): 2 µM

CN(C)c1ncnc2c1ncn2Cc1ccccc1
IC50 (rhinovirus A1B [1]): 33 µM

CN(C)c1nc(Cl)nc2c1ncn2Cc1ccc(Cl)c(Cl)c1
IC50 (rhinovirus A1B [1]): 0.32 µM

CN(C)c1ncnc2c1ncn2Cc1ccc(Cl)c(Cl)c1
IC50 (rhinovirus A1B [1]): 2.5 µM

CN(C)c1ncnc2c1ncn2Cc1cccc(NC(=O)C(N)Cc2ccccc2)c1 (configuration not stated)
IC50 (rhinovirus A1B [1]): 17 µM

CN(C)c1ncnc2c1ncn2Cc1cccc(Cl)c1
IC50 (rhinovirus A1B [1]): 30.5 µM

CN(C)c1nc(Cl)nc2c1ncn2Cc1cccc(OCc2ccccc2)c1
IC50 (rhinovirus A1B [2]): Toxic

CN(C)c1ncnc2c1ncn2Cc1ccc(C#N)cc1
IC50 (rhinovirus A1B [3]): Not Active

COc1ccc(Cn2cnc3c(N(C)C)ncnc32)cc1
IC50 (rhinovirus A1B [1]): 38 µM

CN(C)c1ncnc2c1ncn2Cc1cccc(OCc2ccccc2)c1
IC50 (rhinovirus A1B [1]): 13 µM

CN(C)c1nc(Cl)nc2c1ncn2Cc1ccccc1
IC50 (rhinovirus A1B [1]): 0.82 µM

CN(C)c1ncnc2c1ncn2Cc1cccc(C#N)c1
IC50 (rhinovirus A1B [3]): Not Active

CC(C)S(=O)(=O)n1c(N)nc2ccc(/C(=N/O)c3ccccc3)cc21 [ENVIROXIME]
IC50 (rhinovirus A1B [1]): 0.04 µM

CN(C)c1ncnc2c1ncn2Cc1ccc(OCc2ccccc2)cc1
IC50 (rhinovirus A1B [3]): Not Active

CN(C)c1ncnc2c1ncn2Cc1cccc(Br)c1
IC50 (rhinovirus A1B [1]): 14.4 µM

CN(C)c1ncnc2c1ncn2Cc1cccc(O)c1
IC50 (rhinovirus A1B [3]): Not Active

CN(C)c1ncnc2c1ncn2Cc1ccc([N+](=O)[O-])cc1
IC50 (rhinovirus A1B [3]): Not Active

CC(C)c1ccc(Cn2cnc3c(N(C)C)nc(Cl)nc32)cc1
IC50 (Enterovirus [4]): 8 µM
IC50 (Enterovirus [5]): 0.07 µM
IC50 (Enterovirus [6]): 4.3 µM
IC50 (Enterovirus [7]): 5.8 µM
IC50 (Enterovirus [8]): 8 µM
IC50 (rhinovirus A1B [1]): 0.07 µM
IC50 (Enterovirus [9]): 6.1 µM
IC50 (Enterovirus [10]): 4.5 µM
IC50 (Enterovirus [11]): 7 µM
IC50 (Enterovirus [12]): 0.2 µM
IC50 (Enterovirus [13]): 4 µM
IC50 (Enterovirus [14]): < 1 µM
IC50 (Enterovirus [15]): 5.9 µM
IC50 (Enterovirus [16]): 1.2 µM
IC50 (Enterovirus [17]): 6 µM
IC50 (Enterovirus [18]): < 1 µM
IC50 (Enterovirus [19]): 0.5 µM
IC50 (Enterovirus [20]): 3.4 µM
IC50 (Enterovirus [21]): 7 µM

CCc1ccc(Cn2cnc3c(N(C)C)nc(Cl)nc32)cc1
IC50 (Enterovirus [4]): 4 µM
IC50 (Enterovirus [5]): 0.08 µM
IC50 (Enterovirus [22]): 8 µM
IC50 (Enterovirus [7]): 4.9 µM
IC50 (Enterovirus [8]): 5.6 µM
IC50 (rhinovirus A1B [1]): 0.08 µM
IC50 (Enterovirus [9]): 4 µM
IC50 (Enterovirus [10]): 3.9 µM
IC50 (Enterovirus [11]): 4 µM
IC50 (Enterovirus [12]): 0.2 µM
IC50 (Enterovirus [13]): 3.5 µM
IC50 (Enterovirus [14]): 0.5 µM
IC50 (Enterovirus [15]): 3.3 µM
Inhibition (Enterovirus [23]): 30%
Inhibition (Enterovirus [24]): 42%
IC50 (Enterovirus [16]): 2.8 µM
IC50 (Enterovirus [18]): 0.4 µM
IC50 (Enterovirus [19]): 0.3 µM
IC50 (Enterovirus [20]): 7 µM
IC50 (Enterovirus [21]): 4.6 µM

CN(C)c1nc(Cl)nc2c1ncn2Cc1cccc(I)c1
IC50 (rhinovirus A1B [1]): 0.36 µM

CN(C)c1nc(Cl)nc2c1ncn2Cc1ccc([N+](=O)[O-])cc1
IC50 (rhinovirus A1B [1]): 0.51 µM

CN(C)c1nc(Cl)nc2c1ncn2Cc1cccc(Cl)c1
IC50 (rhinovirus A1B [1]): 0.59 µM

Cc1ccc(Cn2cnc3c(N(C)C)nc(Cl)nc32)cc1
IC50 (Enterovirus [5]): 0.08 µM
IC50 (Enterovirus [6]): 4 µM
IC50 (Enterovirus [22]): 5.6 µM
IC50 (Enterovirus [7]): 2.3 µM
IC50 (Enterovirus [8]): 6.2 µM
IC50 (rhinovirus A1B [1]): 0.08 µM
IC50 (Enterovirus [9]): 4.6 µM
IC50 (Enterovirus [10]): 3.5 µM
IC50 (Enterovirus [11]): 7.2 µM
IC50 (Enterovirus [12]): 1 µM
IC50 (Enterovirus [13]): 1.6 µM
IC50 (Enterovirus [14]): 0.12 µM
IC50 (Enterovirus [15]): 7 µM
IC50 (Enterovirus [16]): 11 µM
IC50 (Enterovirus [17]): 13 µM
IC50 (Enterovirus [18]): 2 µM
IC50 (Enterovirus [19]): > 5 µM
IC50 (Enterovirus [20]): 5.4 µM
IC50 (Enterovirus [21]): 14 µM

CN(C)c1ncnc2c1ncn2Cc1ccc(O)cc1
IC50 (rhinovirus A1B [1]): 34 µM

CN(C)c1ncnc2c1ncn2Cc1ccc(N)cc1
IC50 (rhinovirus A1B [3]): Not Active

CN(C)c1ncnc2c1ncn2Cc1cc(Cl)cc(Cl)c1
IC50 (rhinovirus A1B [1]): 4.6 µM

CN(C)c1nc(Cl)nc2c1ncn2Cc1ccc2ccccc2c1
IC50 (rhinovirus A1B [1]): 1.1 µM

CN(C)c1nc(Cl)nc2c1ncn2Cc1ccc(N)cc1
IC50 (rhinovirus A1B [1]): 0.3 µM

Cc1cccc(Cn2cnc3c(N(C)C)nc(Cl)nc32)c1
IC50 (rhinovirus A1B [1]): 0.6 µM

Cc1cccc(Cn2cnc3c(N(C)C)ncnc32)c1
IC50 (rhinovirus A1B [1]): 32 µM

CN(C)c1ncnc2c1ncn2Cc1cccc([N+](=O)[O-])c1
IC50 (rhinovirus A1B [3]): Not Active

CN(C)c1nc(Cl)nc2c1ncn2Cc1ccc(C(C)(C)C)cc1
IC50 (rhinovirus A1B [1]): 0.44 µM

CN(C)c1ncnc2c1ncn2Cc1ccc(Cl)cc1
IC50 (rhinovirus A1B [1]): > 25 µM

COc1ccc(Cn2cnc3c(N(C)C)nc(Cl)nc32)cc1
IC50 (rhinovirus A1B [1]): 0.7 µM

CN(C)c1ncnc2c1ncn2Cc1cccc(I)c1
IC50 (rhinovirus A1B [1]): 6.7 µM

CN(C)c1ncnc2c1ncn2Cc1ccc(F)cc1
IC50 (rhinovirus A1B [3]): Not Active

CN(C)c1nc(Cl)nc2c1ncn2Cc1cccc(N)c1
IC50 (rhinovirus A1B [1]): 13 µM

CN(C)c1ncnc2c1ncn2Cc1cccc(F)c1
IC50 (rhinovirus A1B [1]): 23 µM

CN(C)c1ncnc2c1ncn2Cc1cccc(C(F)(F)F)c1
IC50 (rhinovirus A1B [1]): 19.6 µM

CC(=O)Nc1ccc(Cn2cnc3c(N(C)C)ncnc32)cc1
IC50 (rhinovirus A1B [3]): Not Active

Cc1ccc(Cn2cnc3c(N(C)C)ncnc32)cc1
IC50 (rhinovirus A1B [1]): 8.6 µM

CN(C)c1nc(Cl)nc2c1ncn2Cc1ccc(Cl)cc1
IC50 (Enterovirus [4]): > 2.5 µM
IC50 (Enterovirus [5]): 0.12 µM
Inhibition (Enterovirus [25]): 35%
IC50 (Enterovirus [22]): > 5 µM
IC50 (Enterovirus [8]): 5.2 µM
IC50 (rhinovirus A1B [1]): 0.12 µM
IC50 (Enterovirus [9]): > 2.5 µM
Inhibition (Enterovirus [26]): 40%
IC50 (Enterovirus [11]): 3.1 µM
IC50 (Enterovirus [14]): 3 µM
Inhibition (Enterovirus [27]): 42%
Inhibition (Enterovirus [28]): 32%
IC50 (Enterovirus [16]): 2.5 µM
IC50 (Enterovirus [17]): 4.5 µM
IC50 (Enterovirus [18]): 2.1 µM
Inhibition (Enterovirus [29]): 31%
Inhibition (Enterovirus [30]): 12%
IC50 (Enterovirus [20]): 5.4 µM
IC50 (Enterovirus [21]): > 5 µM
